Source: ChEMBL document CHEMBL4351001, “2-Aminoimidazole-based antagonists of the 5-HT6 receptor - A new concept in aminergic GPCR ligand design” (Eur J Med Chem, 2019)
pKi: −log10 of the molar value. Converted amounts (≈) assume the structure as drawn.

Legend:
[1] = biological target: T1, 5-hydroxytryptamine receptor 6 (Homo sapiens, UniProt P50406); assay: Displacement of [3H]LSD from human 5HT6 receptor expressed in HEK293 cells measured after 1 hr by liquid scintillation counter method; type: cell-based
T1 sequence (P50406 whole entry): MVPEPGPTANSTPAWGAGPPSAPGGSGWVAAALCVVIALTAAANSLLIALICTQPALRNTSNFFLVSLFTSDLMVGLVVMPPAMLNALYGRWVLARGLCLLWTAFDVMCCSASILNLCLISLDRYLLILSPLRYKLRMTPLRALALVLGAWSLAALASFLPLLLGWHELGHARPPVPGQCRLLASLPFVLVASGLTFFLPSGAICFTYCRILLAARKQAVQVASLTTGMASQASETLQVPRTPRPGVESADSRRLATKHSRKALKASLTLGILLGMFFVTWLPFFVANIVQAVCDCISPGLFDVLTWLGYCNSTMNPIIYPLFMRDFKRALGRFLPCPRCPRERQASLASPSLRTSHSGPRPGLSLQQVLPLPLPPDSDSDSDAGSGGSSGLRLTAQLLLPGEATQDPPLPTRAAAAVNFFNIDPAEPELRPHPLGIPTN

[2] = biological target: 5-hydroxytryptamine receptor 7 (Homo sapiens, UniProt P34969); assay: Displacement of [3H]-5-CT from human 5HT7 receptor expressed in HEK293 cells measured after 1 hr by liquid scintillation counter method; type: cell-based; conditions: for pKi: read-out: Ki; for Ki: hek293
Sequence of 5-hydroxytryptamine receptor 7 (P34969 whole entry): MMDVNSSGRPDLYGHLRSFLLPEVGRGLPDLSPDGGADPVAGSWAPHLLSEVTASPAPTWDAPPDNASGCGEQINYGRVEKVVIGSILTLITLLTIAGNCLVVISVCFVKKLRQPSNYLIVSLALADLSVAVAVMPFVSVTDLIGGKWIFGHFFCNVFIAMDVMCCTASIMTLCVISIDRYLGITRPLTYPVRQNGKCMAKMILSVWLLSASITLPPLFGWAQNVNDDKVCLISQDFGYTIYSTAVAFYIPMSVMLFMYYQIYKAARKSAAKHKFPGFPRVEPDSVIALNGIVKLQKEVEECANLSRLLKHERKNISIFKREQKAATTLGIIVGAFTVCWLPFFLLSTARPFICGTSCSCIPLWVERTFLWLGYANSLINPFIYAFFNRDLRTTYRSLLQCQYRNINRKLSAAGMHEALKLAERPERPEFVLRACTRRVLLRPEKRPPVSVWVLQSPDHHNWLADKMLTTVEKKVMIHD

D(2) dopamine receptor = D(2) dopamine receptor (Homo sapiens, UniProt P14416); assay: Displacement of [3H]-methylspiperone from human D2 long receptor expressed in HEK293 cells measured after 1 hr by liquid scintillation counter method; type: cell-based
Sequence of D(2) dopamine receptor (P14416 whole entry): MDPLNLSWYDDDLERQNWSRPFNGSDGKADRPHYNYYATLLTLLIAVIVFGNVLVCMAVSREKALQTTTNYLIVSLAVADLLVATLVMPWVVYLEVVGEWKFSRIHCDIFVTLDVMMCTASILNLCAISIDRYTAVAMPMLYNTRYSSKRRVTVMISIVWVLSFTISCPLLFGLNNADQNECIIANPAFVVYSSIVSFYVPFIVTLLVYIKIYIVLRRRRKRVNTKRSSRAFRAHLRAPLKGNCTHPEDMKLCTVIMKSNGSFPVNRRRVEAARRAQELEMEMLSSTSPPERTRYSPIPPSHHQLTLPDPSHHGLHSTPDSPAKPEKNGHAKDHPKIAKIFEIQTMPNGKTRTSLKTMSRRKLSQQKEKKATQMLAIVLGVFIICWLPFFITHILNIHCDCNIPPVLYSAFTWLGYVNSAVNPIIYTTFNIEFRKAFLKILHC
Summary of the method: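 HEK293 membranes stably expressing human D2L receptor, incubated 1 h at 37°C, then filtered and retained radioactivity counted; (+)-butaclamol 1 μM defines nonspecific binding. Tested in triplicate at 7–8 concentrations (10⁻¹¹–10⁻⁴ M); Ki via Cheng-Prusoff, averaged over at least two independent experiments.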

[3] = biological target: 5-hydroxytryptamine receptor 2A (Homo sapiens, UniProt P28223); assay: Displacement of [3H]ketanserin from human 5HT2A receptor expressed in CHOK1 cells incubated for 1 hr by liquid scintillation counter method; type: cell-based; conditions: for pKi: read-out: Ki
Sequence of 5-hydroxytryptamine receptor 2A (P28223 whole entry): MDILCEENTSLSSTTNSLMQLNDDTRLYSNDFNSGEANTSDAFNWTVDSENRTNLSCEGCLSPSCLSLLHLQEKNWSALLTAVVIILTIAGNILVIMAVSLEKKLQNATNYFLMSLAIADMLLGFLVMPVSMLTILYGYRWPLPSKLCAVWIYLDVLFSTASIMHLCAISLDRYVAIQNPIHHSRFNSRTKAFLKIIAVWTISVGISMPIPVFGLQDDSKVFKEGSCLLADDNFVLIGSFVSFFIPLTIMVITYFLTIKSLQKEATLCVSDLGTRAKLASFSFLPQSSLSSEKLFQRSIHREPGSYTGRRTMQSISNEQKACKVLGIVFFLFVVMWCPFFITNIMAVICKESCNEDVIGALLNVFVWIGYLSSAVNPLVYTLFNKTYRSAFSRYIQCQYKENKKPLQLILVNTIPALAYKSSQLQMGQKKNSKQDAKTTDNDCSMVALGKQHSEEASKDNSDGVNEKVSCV

[4] = Solubility of compound in water; type: physicochemical
in vitro [5] = conditions: rat
[6] = Stability of compound in rat liver microsomes; type: ADME, Microsome
Summary of the method: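 Incubation in triplicate with rat liver microsomes at 37°C with NADP, G6P, G6P dehydrogenase and MgCl2. Verapamil and donepezil served as microsomal activity standards.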

[7] = biological target: T2, 5-hydroxytryptamine receptor 1A (Homo sapiens, UniProt P08908); assay: Displacement of [3H]-8-OH-DPAT from human 5HT1A receptor expressed in HEK293 cells incubated for 1 hr by liquid scintillation counter method; type: cell-based; conditions: for pKi: read-out: Ki; for Ki: hek293
T2 sequence (P08908 whole entry): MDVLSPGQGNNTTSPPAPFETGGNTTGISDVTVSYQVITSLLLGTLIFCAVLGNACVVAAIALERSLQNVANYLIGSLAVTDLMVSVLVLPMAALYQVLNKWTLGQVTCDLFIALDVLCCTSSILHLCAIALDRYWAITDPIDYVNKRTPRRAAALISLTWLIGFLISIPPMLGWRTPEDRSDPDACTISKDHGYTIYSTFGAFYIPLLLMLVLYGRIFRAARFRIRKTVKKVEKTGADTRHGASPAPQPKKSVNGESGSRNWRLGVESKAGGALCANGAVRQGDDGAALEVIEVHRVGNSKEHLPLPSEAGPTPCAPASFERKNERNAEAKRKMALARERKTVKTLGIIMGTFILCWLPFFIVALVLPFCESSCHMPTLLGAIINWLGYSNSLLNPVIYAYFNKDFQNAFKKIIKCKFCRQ
Summary of the method: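 HEK293 cells stably expressing human 5-HT1AR; membranes in 50 mM Tris–HCl, 0.1 mM EDTA, 4 mM MgCl2, 10 μM pargyline, 0.1% ascorbate; incubated 1 h at room temperature, then filtered. Nonspecific binding defined with 10 μM 5-HT.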

in vitro [8] = conditions: rat; remark: listed apart in the source
[9] = biological target: Histamine H1 receptor (Homo sapiens) (UniProt P35367); assay: Displacement of [3H] pyrilamine from human recombinant H1 histamine receptor at 10^-6 M measured after 60 mins by scintillation counting method relative to control
Sequence of Histamine H1 receptor (Homo sapiens) (P35367 whole entry): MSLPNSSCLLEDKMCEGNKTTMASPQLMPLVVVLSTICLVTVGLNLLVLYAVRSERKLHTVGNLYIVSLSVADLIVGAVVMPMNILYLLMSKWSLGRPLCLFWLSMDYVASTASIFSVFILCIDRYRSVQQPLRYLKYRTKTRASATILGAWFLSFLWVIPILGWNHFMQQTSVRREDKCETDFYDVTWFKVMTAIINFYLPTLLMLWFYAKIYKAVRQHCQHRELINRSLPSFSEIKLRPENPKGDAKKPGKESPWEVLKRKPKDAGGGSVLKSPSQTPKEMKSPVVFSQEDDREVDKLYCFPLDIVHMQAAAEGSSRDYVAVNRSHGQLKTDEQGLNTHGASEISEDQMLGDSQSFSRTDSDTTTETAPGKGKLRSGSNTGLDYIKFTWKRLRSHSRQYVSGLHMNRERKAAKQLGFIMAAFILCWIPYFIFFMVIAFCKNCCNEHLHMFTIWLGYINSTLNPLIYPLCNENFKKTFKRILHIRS

[10] = biological target: T3, Alpha-1A adrenergic receptor (Rattus norvegicus) (UniProt P43140); assay: Displacement of [3H] prazosin from rat alpha 1A adrenergic receptor at 10^-6 M measured after 60 mins by scintillation counter method relative to control
T3 sequence (whole entry): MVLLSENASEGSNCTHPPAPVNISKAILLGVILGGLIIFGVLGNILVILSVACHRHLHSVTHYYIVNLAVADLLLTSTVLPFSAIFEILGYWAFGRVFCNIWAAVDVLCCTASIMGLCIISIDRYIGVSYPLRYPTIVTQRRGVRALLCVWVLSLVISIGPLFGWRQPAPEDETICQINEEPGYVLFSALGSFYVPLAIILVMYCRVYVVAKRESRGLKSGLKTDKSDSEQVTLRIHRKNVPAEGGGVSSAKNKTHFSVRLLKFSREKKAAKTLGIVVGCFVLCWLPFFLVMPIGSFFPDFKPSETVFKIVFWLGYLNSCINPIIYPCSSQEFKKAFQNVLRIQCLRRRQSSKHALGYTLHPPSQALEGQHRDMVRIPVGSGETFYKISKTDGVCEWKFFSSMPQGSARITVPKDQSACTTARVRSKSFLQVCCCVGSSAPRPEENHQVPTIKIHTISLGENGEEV

[11] = biological target: T4, 5-hydroxytryptamine receptor 2C (Homo sapiens) (UniProt P28335); assay: Displacement of [3H]mesulergine from human recombinant 5HT2C serotonin receptor at 10^-6M incubated for 120 mins by scintillation counter method relative to control
T4 sequence (whole entry): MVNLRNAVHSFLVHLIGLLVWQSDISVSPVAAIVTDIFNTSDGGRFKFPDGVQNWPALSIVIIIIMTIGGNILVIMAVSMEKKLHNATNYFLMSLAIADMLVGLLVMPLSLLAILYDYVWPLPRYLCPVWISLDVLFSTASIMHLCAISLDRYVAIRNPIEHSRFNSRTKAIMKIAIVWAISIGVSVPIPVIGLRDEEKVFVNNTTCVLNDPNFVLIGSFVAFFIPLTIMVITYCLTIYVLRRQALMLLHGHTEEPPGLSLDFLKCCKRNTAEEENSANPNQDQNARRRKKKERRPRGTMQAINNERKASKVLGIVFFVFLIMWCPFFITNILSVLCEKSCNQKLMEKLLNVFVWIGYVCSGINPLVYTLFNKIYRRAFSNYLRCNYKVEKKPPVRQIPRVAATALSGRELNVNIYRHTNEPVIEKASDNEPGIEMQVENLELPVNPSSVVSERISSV

[12] = biological target: T1, 5-hydroxytryptamine receptor 6; assay: Antagonist activity at human 5HT6 receptor expressed in HEK293 cells assessed as inhibition of 5-CT induced cAMP production measured after 30 mins by TR-FRET assay; type: functional, cell-based
[13] = biological target: 5-hydroxytryptamine receptor 2B (Homo sapiens) (UniProt P41595); assay: Antagonist activity at human recombinant 5HT2B receptor expressed in CHOK1 cells at 10^-6 M measured after 30 mins by HTRF assay relative to control; type: cell-based; parameters: scale not given: the % may be the effect or the level left
Sequence of 5-hydroxytryptamine receptor 2B (Homo sapiens) (P41595 whole entry): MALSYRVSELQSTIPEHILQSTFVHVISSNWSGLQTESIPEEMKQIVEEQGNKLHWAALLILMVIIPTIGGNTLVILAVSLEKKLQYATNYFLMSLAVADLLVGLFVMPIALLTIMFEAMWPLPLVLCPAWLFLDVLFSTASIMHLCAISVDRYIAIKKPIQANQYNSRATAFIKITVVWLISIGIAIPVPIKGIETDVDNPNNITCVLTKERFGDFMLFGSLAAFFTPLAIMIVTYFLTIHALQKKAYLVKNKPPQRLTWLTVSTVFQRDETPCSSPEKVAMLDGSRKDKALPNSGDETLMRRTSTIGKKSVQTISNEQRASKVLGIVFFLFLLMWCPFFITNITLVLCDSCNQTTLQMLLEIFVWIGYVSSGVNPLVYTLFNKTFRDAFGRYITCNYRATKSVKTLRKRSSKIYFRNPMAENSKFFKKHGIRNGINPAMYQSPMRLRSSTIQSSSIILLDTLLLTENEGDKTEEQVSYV

[14] = biological target: T5, Muscarinic acetylcholine receptor M1 (Homo sapiens) (UniProt P11229); assay: Displacement of [3H] pirenzepine from human recombinant muscarinic M1 receptor at 10^-6 M measured after 60 mins by scintillation counter method relative to control
T5 sequence (whole entry): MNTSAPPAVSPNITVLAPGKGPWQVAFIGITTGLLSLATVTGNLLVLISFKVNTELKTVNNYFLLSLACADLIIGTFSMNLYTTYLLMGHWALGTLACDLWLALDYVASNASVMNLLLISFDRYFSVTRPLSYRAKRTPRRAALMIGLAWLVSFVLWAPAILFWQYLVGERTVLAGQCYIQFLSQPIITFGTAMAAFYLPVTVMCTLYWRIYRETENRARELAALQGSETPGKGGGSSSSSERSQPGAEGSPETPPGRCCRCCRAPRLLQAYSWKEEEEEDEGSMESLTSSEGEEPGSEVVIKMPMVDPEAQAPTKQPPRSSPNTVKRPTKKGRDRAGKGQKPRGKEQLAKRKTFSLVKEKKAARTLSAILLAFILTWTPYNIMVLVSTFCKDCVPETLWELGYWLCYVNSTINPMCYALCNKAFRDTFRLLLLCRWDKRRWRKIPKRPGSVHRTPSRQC

Compound: COc1ccc2c(c1)c(-c1[nH]c(NC(=O)Cc3ccccc3)nc1C)cn2S(=O)(=O)c1ccccc1
- pKi [1]: 8.52
- pKi [2]: < 5.00
- pKi (D(2) dopamine receptor): < 5.00
- pKi [3]: < 5.00
- solubility ([4]; buffer): Insoluble

Compound: O=S(=O)(c1ccccc1)n1cc(-c2c[n+]3cccnc3[nH]2)c2ccccc21.[Br-]
- half-life (in vitro [5]; microsomes): 6 min
- Stability [6]: Unstable
- pKi [7]: < 5.00
- pKi [1]: 7.30
- pKi [2]: < 5.00
- pKi [3]: < 5.00
- microsomal CLint (in vitro [8]; microsomes): 230 µL/min/mg
- solubility ([4]; buffer): Soluble

Compound: CCC(=O)Nc1nc(C)c(-c2cccc3c2ccn3S(=O)(=O)c2ccccc2)[nH]1
- pKi [7]: < 5.00
- pKi [3]: < 5.00
- solubility ([4]; buffer): Insoluble

Compound: CC(=O)Nc1nc(C)c(-c2ccc3ccn(S(=O)(=O)c4ccccc4)c3c2)[nH]1
- inhibition [9]: -1.9%
- pKi [3]: < 5.00
- inhibition [10]: -4.2%

Compound: CC(=O)Nc1nc(C)c(-c2cn(S(=O)(=O)c3ccccc3)c3ccccc23)[nH]1 [listing 1 of 2 here]
- half-life (in vitro [5]; microsomes): 190 min
- Stability [6]: Stable
- pKi [7]: < 5.00
- pKi [1]: 7.60
- pKi [2]: < 5.00
- pKi (D(2) dopamine receptor): < 5.00
- pKi [3]: < 5.00
- microsomal CLint (in vitro [8]; microsomes): 7.3 µL/min/mg
- solubility ([4]; buffer): Insoluble

Compound: CC(=O)N1CCn2c1nc(C)c2-c1cn(S(=O)(=O)c2ccccc2)c2ccccc12
- pKi [7]: < 5.00
- pKi [3]: < 5.00
- solubility ([4]; buffer): Insoluble

Compound: Cl.Nc1ncc(-c2cn(S(=O)(=O)c3ccccc3)c3ccccc23)[nH]1
- pKi [7]: 6.90
- pKi [3]: 6.05
- solubility ([4]; buffer): Soluble

Compound: CCC(=O)Nc1nc(C)c(-c2cn(S(=O)(=O)c3ccccc3)c3ccc(OC)cc23)[nH]1
- half-life (in vitro [5]; microsomes): 81 min
- Stability [6]: Stable
- pKi [1]: 7.85
- pKi [2]: < 5.00
- pKi (D(2) dopamine receptor): < 5.00
- microsomal CLint (in vitro [8]; microsomes): 17.1 µL/min/mg
- solubility ([4]; buffer): Insoluble

Compound: COc1ccc2c(c1)c(-c1c(C)nc(N)n1CC(F)F)cn2S(=O)(=O)c1ccccc1
- Ki [7]: Not Active
- pKi [1]: 6.80
- Ki [2]: Not Active
- pKi (D(2) dopamine receptor): 5.42
- pKi [3]: 5.49
- solubility ([4]; buffer): Insoluble

Compound: Cc1sc(N)nc1-c1cn(S(=O)(=O)c2cccc3ccccc23)c2ccccc12
- Ki [7]: Not Active
- Ki [3]: Not Active
- solubility ([4]; buffer): Insoluble

Compound: COc1ccc2c(c1)c(-c1[nH]c(NCCc3ccccc3)nc1C)cn2S(=O)(=O)c1ccccc1
- Ki [7]: Not Active
- pKi [1]: 7.08
- Ki [2]: Not Active
- pKi (D(2) dopamine receptor): 5.67
- pKi [3]: 5.72
- solubility ([4]; buffer): Insoluble

Compound: COc1ccc2c(c1)c(-c1[nH]c(NC(C)=O)nc1C)cn2S(=O)(=O)c1ccccc1
- pKi [7]: < 5.00
- pKi [3]: < 5.00
- solubility ([4]; buffer): Insoluble

Compound: Cc1nc(N)[nH]c1-c1ccc2ccn(S(=O)(=O)c3ccccc3)c2c1.Cl
- half-life (in vitro [5]; microsomes): 13 min
- Stability [6]: Unstable
- pKi [7]: < 5.00
- pKi [1]: 8.40
- pKi [2]: 6.11
- pKi (D(2) dopamine receptor): 6.15
- pKi [3]: 5.93
- microsomal CLint (in vitro [8]; microsomes): 104 µL/min/mg
- solubility ([4]; buffer): Soluble

Compound: CC(=O)Nc1nc(C)c(-c2cn(S(=O)(=O)c3ccccc3)c3ccccc23)[nH]1 [listing 2 of 2 here]
- inhibition [11]: 22.4%
- inhibition [9]: -5.9%
- Kb [12]: 1.3 nM
- inhibition [10]: -1.5%
- Activity [13]: -1.9%

Compound: Fc1ccc2c(CCNCc3cccc(OCC(F)(F)C(F)F)c3)c[nH]c2c1 [IDALOPIRDINE]
- microsomal CLint (in vitro [8]; microsomes): 99.3 µL/min/mg

Compound: CCc1nc(NC(C)=O)[nH]c1-c1cn(S(=O)(=O)c2ccccc2)c2ccc(OC)cc12
- pKi [7]: < 5.00
- pKi [3]: < 5.00
- solubility ([4]; buffer): Insoluble

Compound: COc1ccc2c(c1)c(-c1[nH]c(NCC(F)F)nc1C)cn2S(=O)(=O)c1ccccc1
- inhibition [11]: 28%
- inhibition [9]: 1%
- half-life (in vitro [5]; liver microsomes): 36 min
- Kb [12]: 13 nM
- Ki [7]: Not Active
- pKi [1]: 7.68
- Ki [2]: Not Active
- pKi (D(2) dopamine receptor): 5.40
- pKi [3]: 5.91
- inhibition [10]: 4%
- inhibition [14]: -4%
- microsomal CLint (in vitro [8]; liver microsomes): 39 µL/min/mg
- solubility ([4]; water, read-out: solubility): 1000 to 10000 µg/mL (≈ 2.24 to 22.4 mM)

Compound: O=S(=O)(c1ccccc1)c1cnc2c(N3CCNCC3)cccc2c1 [INTEPIRDINE]
- microsomal CLint (in vitro [8]; liver microsomes): 6.6 µL/min/mg

Compound: CC(=O)N1CCCn2c1nc(C)c2-c1cn(S(=O)(=O)c2ccccc2)c2ccccc12
- pKi [7]: < 5.00
- pKi [3]: < 5.00
- solubility ([4]; buffer): Insoluble

Compound: COc1ccc2c(c1)c(-c1[nH]c3nccc[n+]3c1C)cn2S(=O)(=O)c1ccccc1.[Br-]
- pKi [7]: < 5.00
- pKi [3]: < 5.00
- solubility ([4]; buffer): Soluble

Compound: COc1ccc2c(c1)c(-c1[nH]c(N)nc1C)cn2S(=O)(=O)c1ccccc1.Cl
- pKi [7]: < 5.00
- pKi [3]: 6.17
- solubility ([4]; buffer): Soluble
